Results as given in PubChem BioAssay AID2541 (The Scripps Research Institute Molecular Screening Center, 2010).
The source made the active and inactive calls.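 Rule for the calls: active = inhibition of at least 50%; inactive = inhibition below 50%.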

Molecular target: NADPH oxidase 1 (Homo sapiens) (UniProt Q9Y5S8)
Assay: cellular NOX1 ROS production inhibition – luminescence, HT29 cells, confirmation (AID 2541)
Conditions: luminol ROS chemiluminescence, 1 h, at 3.3 µM, active compounds read high
Outline: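 Assay system: HT29 colon epithelial cell line with endogenous NOX1; schedule: compound exposure 1 h before probe; detection: luminol chemiluminescence of intracellular ROS; measure: % inhibition of luminescence; replication: triplicate wells per compound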

Sequence of NADPH oxidase 1 (Homo sapiens) (Q9Y5S8 whole entry, looked up): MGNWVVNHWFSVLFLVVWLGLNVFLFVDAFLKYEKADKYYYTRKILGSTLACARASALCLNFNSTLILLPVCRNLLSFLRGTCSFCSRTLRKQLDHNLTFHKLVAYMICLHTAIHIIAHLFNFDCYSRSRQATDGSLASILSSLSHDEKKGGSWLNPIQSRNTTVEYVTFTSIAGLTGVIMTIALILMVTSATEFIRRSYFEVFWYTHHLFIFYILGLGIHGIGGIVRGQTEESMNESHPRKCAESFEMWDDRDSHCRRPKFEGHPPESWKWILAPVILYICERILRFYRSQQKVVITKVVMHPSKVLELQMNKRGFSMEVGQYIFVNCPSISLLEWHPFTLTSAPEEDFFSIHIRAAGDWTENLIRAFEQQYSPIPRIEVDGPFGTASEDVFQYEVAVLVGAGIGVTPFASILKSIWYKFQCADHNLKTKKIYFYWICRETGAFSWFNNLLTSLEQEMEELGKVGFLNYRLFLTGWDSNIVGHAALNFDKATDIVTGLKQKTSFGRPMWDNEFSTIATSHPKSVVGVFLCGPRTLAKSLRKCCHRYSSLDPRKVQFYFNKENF

Compound | inhibition
CCC(CO)Nc1nc2c([nH]1)c(=O)n(C)c(=O)n2C (stereo unspecified) | -32.2% (inactive)
Nc1nc(NCc2ccccc2OC(F)(F)F)n[nH]1 | 78.4%
COc1cc2ncnc(NNS(=O)(=O)c3cc(C)c(Cl)cc3C)c2cc1OC | 93%
ON/C=N/c1nnc(C(F)(F)F)s1 | 63.1%
Cc1noc(C)c1C(=O)Nc1ccc(N2CCOCC2)nc1N1CCOCC1 | 97.5%
COC(=O)C1=C(Nc2ccc(O)cc2)CSC1 | 63.7%
CCN(CC)c1ccc(NC(=O)C2CCCCC2)c(N(CC)CC)n1 | 37% (inactive)
CCOC(=O)C(=CNNc1ccnc2cc(Cl)ccc12)C(=O)OCC | 87.5%
CC(C)(C)c1csc(NNC(=O)c2ccc(Cl)cc2)n1 | 81.8%
O=C(Nc1ccc(N2CCCCC2)cc1)Nc1ccccc1OC(F)(F)F | 73.9%
COc1ccccc1NNC(=O)c1cc(C(C)(C)C)nn1Cc1ccccc1 | 92.4%
CN(C)c1ccc(NC(=O)Nc2cccs2)cc1 | 48.3% (inactive)
COc1cc2ncnc(NNC(=O)c3cccs3)c2cc1OC | 70.5%
CCN(CC)c1ccc(N=C2C=CC(=O)c3ccccc32)c(C)c1 | 23.7% (inactive)
Cc1nc(C(F)(F)F)c(C(=O)NNc2ncc(C(F)(F)F)cc2Cl)s1 | 101%
COc1ccc(N(C)CC(=O)O)c(C(=O)O)c1 | 75%
S=c1[nH]cc(-c2ccc(Br)cc2)[nH]1 | 70.8%
c1ccc2c(c1)NC(c1ccc3c(c1)OCO3)O2 (stereo unspecified) | -39.8% (inactive)
CC[n+]1c(C)csc1Nc1ccc(N2CC(C)OC(C)C2)cc1 (stereo unspecified) | 89.3%
Cc1ccc(NCN2C(=O)c3ccc([N+](=O)[O-])cc3C2=O)cc1 | 17.8% (inactive)
CN(C)c1ccc(/C=N/Nc2c(Cl)cncc2Cl)cc1 | 73.6%
CC(=O)/C(C=Nc1cc(C)c(O)c(Cl)c1)=C(\C)O | -27.6% (inactive)
NS(=O)(=O)c1ccc(NNC(=O)c2c(F)cccc2Cl)cc1 | 74.3%
O=C1C=CC(=O)N1CCc1ccccc1 | 11.1% (inactive)

Compound | inhibition
COCCCNC(=S)NNC(=S)Nc1ccccc1 | 70.1%
O=C(Oc1ccccc1N1CCCCC1)c1sc2ccccc2c1Cl | 84.3%
CC(=O)c1ccc(NCN2C(=O)/C(=C\N(C)C)NC2=S)cc1 | 59.2%
Cc1oc(-c2ccc(Cl)cc2)cc1C(=O)O/N=C(\N)Cc1nc2cccnc2n1C1CC1 | -17.1% (inactive)
CCOC(=O)c1nsc(/C(C)=N/Nc2ccccc2)c1N | 16% (inactive)
CN(C)c1ccc(NC(=O)Nc2ccc(OCc3ccccc3)cc2)cc1 | 90.2%
Cc1cc(S(=O)(=O)NNc2ncnc3c2cnn3C)c(C)cc1Cl | 102%
COc1ccc(Cl)cc1NC(=O)Nc1ccc(N(C)C)cc1 | 88.8%
O=c1[nH][nH]c2cccc(F)c12 | 9.8% (inactive)
COC(=O)c1sccc1-c1ccc(CN2CCCc3cc(OC)ccc32)o1 | 74.1%
Nc1nc(NCc2ccccn2)n[nH]1 | 78.6%
COc1cc(-c2nc(-c3ccccc3)c(-c3ccccc3)[nH]2)ccc1O | 84.1%
O=[N+]([O-])c1cc(C(F)(F)F)cc([N+](=O)[O-])c1Sc1ncc2ccccn12 | -0.1% (inactive)
CC(C)C(=O)NNc1nc2c(c(=O)n(C)c(=O)n2C)n1Cc1ccc(Cl)cc1 | 76.1%
Cc1cc(C)cc(NC(=O)Nc2ccc(N3CCCCC3)cc2)c1 | 74.4%
COc1ccc(OC(=O)c2ccc3ncccc3c2)cc1 | 51.6%
CC(=O)Oc1ccc(OC(C)=O)c2c1[C@@H]1C=C[C@H]2CC1 | 75.9%
O=S(=O)(Nc1ccc(N2CCCCC2)cc1)c1ccccc1 | 85.4%
CCOc1ccccc1Nc1n[nH]c(=S)s1 | 81.5%
CC(C)(C)c1cc2nc(C(F)(F)F)cc(NNC(=O)Nc3ccc(OC(F)(F)F)cc3)n2n1 | 11.4% (inactive)
O=C(NNc1c([N+](=O)[O-])cc(C(F)(F)F)cc1[N+](=O)[O-])c1ccco1 | 92.8%
O=c1c(Cl)c2oc3ccccc3nc-2c2ccccc12 | 56.3%
Nc1nc2[nH]c(=S)[nH]c2c(=O)[nH]1 | 29.6% (inactive)
CCC1=Nc2cccc3cccc(c23)N1 | 14% (inactive)

Compound | inhibition
c1ccc2c(c1)Nc1nc3ccccc3nc1N2 | 79.7%
Cn1cnc(S(=O)(=O)Nc2ccc(N3CCCCC3)cc2)c1 | 77.2%
O=C(Nc1ccc(Cl)cc1)Oc1ccccc1N1CCSCC1 | 56.4%
O=C1C=C(I)C(=O)C=C1I | 60.4%
CCOC(=O)C1=C(Nc2ccc(OC(C)=O)cc2)C(=O)N(C(C)(C)C)C1 | 72.9%
O=C(Oc1ccccc1N1CCOCC1)c1cccnc1Oc1ccccc1 | 71.9%
CCC(=O)N1c2cc(Cl)ccc2-n2c(nn(C(=O)CC)c2=O)N1C(=O)CC | 81.7%
FC(F)(F)c1ccc2c(c1)Nc1ccccc1S2 | 86.9%
Cc1cc(C(=O)NNc2cc(Cl)ccc2Cl)no1 | 108%
CCN(CC)c1ccc(NC(=O)c2c(F)cccc2F)c(N(CC)CC)n1 | 37.1% (inactive)
Cc1ccc(SC#N)c(N)n1 | 63.2%
COc1cccc(NC(=S)NNc2ccc([N+](=O)[O-])cc2)c1 | 89.2%
CCC(=O)Nc1ccc2c(c1)N(CC)C(C)(C)CC2C (stereo unspecified) | 65.4%
COc1ccc(C(=O)NNc2c([N+](=O)[O-])cc(C(F)(F)F)cc2[N+](=O)[O-])cc1 | 88.1%
O=c1[nH]nc(N2CCSCC2)[nH]1 | 96.6%
Cn1ncc(C(=O)NC(=O)Nc2ccc(F)cc2)c1[N+](=O)[O-] | 6.3% (inactive)
CCn1c(-c2cc(-c3ccccc3)sc2N)n[nH]c1=S | -5.1% (inactive)
O=C(Oc1ccccc1N1CCCCC1)c1ccco1 | 95%
S=C(NNc1nccc(-c2cccnc2)n1)Nc1ccccc1 | 88.4%
O=C(Oc1ccccc1N1CCOCC1)c1cccs1 | 87.8%
Cc1cc(S(=O)(=O)NNc2ncnc3cc(C(C)(C)C)sc23)c(C)cc1Cl | 71%
O=[N+]([O-])c1cc(C(F)(F)F)ccc1Oc1ccc(-c2nnco2)cc1 | 58.8%
Nc1nc(NCc2c(Cl)cccc2Oc2ccccc2)n[nH]1 | 74.1%
Nc1nc(Nc2ccccc2)n[nH]1 | 73.6%

Compound | inhibition
Cc1csc2ncnc(NNS(=O)(=O)c3cc(C(F)(F)F)cc(C(F)(F)F)c3)c12 | 81.6%
O=C(Nc1ccc(Cl)cc1Cl)c1cc([N+](=O)[O-])cc2c1-c1ccc([N+](=O)[O-])cc1C2=O | -22.8% (inactive)
Cc1cc(Br)c(NC(=S)NNc2ccccc2)c(Br)c1 | 76.9%
Cn1nc(-c2ccccc2)c(O)c(N=Nc2ccccc2)c1=O | 88.9%
CC1(C)CC(Nc2ccc(Nc3ccccc3)cc2)CC(C)(C)N1 | 61.5%
O=C(O)/C(=N/Nc1ccccc1O)c1ccccc1 | 62.5%
O=C(N/N=C/c1ccc(O)cc1)N/N=C/c1ccc(O)cc1 | 76.7%
CSC1=NS(=O)(=O)c2c(C)nn(C)c2S1 | 33.3% (inactive)
Cc1ccccc1C(=O)Oc1ccc(-c2csnn2)cc1 | 54.9%
CC1CN(c2ccc(NC(=S)NN)cc2)CC(C)O1 (stereo unspecified) | 59.5%
O=c1c2c(-c3ccc([N+](=O)[O-])cc3)onc2n(-c2ccccc2)c(=O)n1-c1ccccc1 | 29% (inactive)
O=c1[nH]c2ccsc2c(=O)n1CCO | 95.7%
COc1cccc(NC(=S)NNC(=S)NC2CC3CCC2C3)c1 (stereo unspecified) | 78.9%
CC1=CC(=O)C(CCC2=CC(=O)C(C)=CC2=O)=CC1=O | 10.4% (inactive)
O=C(Oc1cccc2[nH]ccc12)c1ccc(C(F)(F)F)cc1 | 30.4% (inactive)
Cc1cc(Cl)ccc1NC(=S)NNC(=S)Nc1ccc(F)cc1 | 89%
COc1cccc(C(=O)CSc2nsc(SCC(=O)c3cccc(OC)c3)c2C#N)c1 | 44.1% (inactive)
N#Cc1c(N)sc2c1CCc1ccccc1-2 | 103%
COc1ccc(OC)c(S(=O)(=O)c2ccc([N+](=O)[O-])cc2Cl)c1 | 43.9% (inactive)
COc1ccc2c(c1)CCCN2Cc1c[nH]c2ccccc12 | 26.5% (inactive)
O=C(NNc1c([N+](=O)[O-])cc(C(F)(F)F)cc1[N+](=O)[O-])c1ccccc1-n1cccc1 | 78%
CN(NC=C(C#N)C#N)c1ccccc1[N+](=O)[O-] | 100%
O=C1c2ccccc2C(=O)N1CNc1ccc(N2CCOCC2)cc1 | 11.1% (inactive)
CCS(=O)(=O)c1ccc(O)c(NC(=O)c2ccccc2C(=O)O)c1 | -41.4% (inactive)
